Measured values from ChEMBL document CHEMBL1151771, “Lanostane-type triterpenes from the mushroom Astraeus pteridis with antituberculosis activity” (J Nat Prod, 2008).
Converted amounts (≈) assume the structure as drawn.

Experiments:
Vero = assay: Cytotoxicity against african green monkey Vero cells upto 100 uM; type: cell-based; details: chlorocebus sabaeus
Method in brief: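 Vero cells (ATCC CCL-81) tested with a nonradioactive cell proliferation (CellTiter 96) assay. IC50 taken as the reciprocal dilution giving 50% inhibition of Vero cells.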

[1] = system: Mycobacterium tuberculosis; assay: Antimicrobial activity against Mycobacterium tuberculosis H37Rv by Alamar blue assay; type: functional
Method in brief: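 M. tuberculosis H37Rv (ATCC27294) in microplate Alamar Blue assay, fluorescence read-out. MIC taken as lowest concentration giving 90% fluorescence reduction relative to controls. Rifampin run in each test as positive quality control.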

| SMILES | Activity (Vero) | MIC [1] [µg/mL] |
| --- | --- | --- |
| C[C@H]([C@@H]1CC[C@H](C)[C@@H](O)O1)[C@H]1CC[C@@]2(C)C3=C(CC[C@]12C)[C@@]1(C)CC[C@@H](O)C(C)(C)[C@@H]1CC3 | Non-toxic | 34 (≈ 74.1 µM) |
| C[C@H]([C@@H]1CC[C@H](C)C(=O)O1)[C@H]1CC[C@@]2(C)C3=C(CC[C@]12C)[C@@]1(C)CC[C@@H](O)C(C)(C)[C@@H]1CC3 | Non-toxic | 58 (≈ 127 µM) |
| C[C@H]([C@@H]1CC[C@H](C)[C@@H](O)O1)[C@H]1CC[C@@]2(C)C3=C(CC[C@]12C)[C@@]1(C)CCC(=O)C(C)(C)[C@@H]1CC3 [ASTRAPTERIDONE] | Non-toxic | > 64 |
| C[C@H]([C@@H]1CC[C@H](C)C(=O)O1)[C@H]1CC[C@@]2(C)C3=C(CC[C@]12C)[C@@]1(C)CCC(=O)C(C)(C)[C@@H]1CC3 [ASTRAHYGRONE] | Non-toxic | 64 (≈ 141 µM) |
| C[C@H]([C@@H]1CC[C@H](C)[C@@H](O)O1)[C@H]1CC[C@@]2(C)C3=C(CC[C@]12C)[C@@]1(C)CC[C@H](O)C(C)(C)[C@@H]1CC3 [ASTRAPTERIDIOL] | Non-toxic | > 64 |
